In assay [1] the test system is Mus musculus. Kind of assay: Anti-inflammatory activity in FVB mouse with zymosan-induced sterile peritonitis assessed as reduction in PMN infiltration in peritoneal inflammatory exudates at 10 ng, ip measured at 4 hrs dosed 10 mins before zymosan challenge by light microscopy and flow cytometry. The format is functional. The gist of the method: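 Male FVB mice, 6–8 weeks old, were dosed i.p. with 10 ng in saline with 0.1% EtOH, then zymosan 1 mg/mouse i.p. 10 min later. Peritoneal lavage was collected at 4 h in PBS without Ca/Mg. Leukocytes were enumerated by light microscopy and flow cytometry. Mean ± SEM, n = 4 mice per treatment.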
In general terms: A flow cytometer gives signals particle by particle.

Assay [2] concerns Mus musculus. Briefly: Anti-inflammatory activity in FVB mouse with zymosan-induced sterile peritonitis assessed as reduction in PGD2 in peritoneal inflammatory exudates at 10 ng, ip dosed 10 mins before zymosan challenge by LC-MS/MS based targeted lipid mediator metabololipidomics. The format is functional. The gist of the method:
(§1)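 Male FVB mice, 6–8 weeks old, received 10 ng i.p. in saline with 0.1% EtOH as vehicle, then zymosan 1 mg/mouse i.p. 10 min later. Peritoneal lavage was taken at 4 h in PBS without Ca/Mg. Eicosanoids were measured by LC/MS-MS after solid-phase extraction, identified with at least six diagnostic ions and quantified against linear calibration curves. Mean ± SEM, n = 4 mice per group.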

The test system of assay [3] is Mus musculus. Kind of assay: Anti-inflammatory activity in FVB mouse with zymosan-induced sterile peritonitis assessed as reduction in PGF2alpha in peritoneal inflammatory exudates at 10 ng, ip dosed 10 mins before zymosan challenge by LC-MS/MS based targeted lipid mediator metabololipidomics. It is filed as functional. In a few lines:
as §1

The subject of assay [4] is Mus musculus. Kind of assay: Anti-inflammatory activity in FVB mouse with zymosan-induced sterile peritonitis assessed as reduction in TXB2 in peritoneal inflammatory exudates at 10 ng, ip dosed 10 mins before zymosan challenge by LC-MS/MS based targeted lipid mediator metabololipidomics. It is filed as functional. The gist of the method: as §1
The species named for assay [5] is Homo sapiens. Kind of assay: Inhibition of LTB4-induced cell adhesion to fibronectin in human primary PMN at 0.1 to 10 nM pre-incubated for 10 mins followed by LTB4 stimulation by flow cytometry. It is filed as functional. Conditions: in the assay text read “flow chamber assay with microscopy” for “flow cytometry”. The gist of the method: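 Purified human PMN were pretreated 10 min at room temperature, then stimulated with 10 nM LTB4 for 10 min at room temperature. Cells at 1 × 10^6/mL were perfused over fibronectin-coated chambers at 0.5 mL/min for 5 min. Adherent cells were counted in six random fields by imaging. Three independent experiments; paired t test versus vehicle.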

The nature of assay [6]: Inhibition of IL8-induced chemotaxis of human primary PMN at 0.01 to 100 nM pre-incubated for 15 mins followed by IL8 stimulation by PrestoBlue fluorescence assay.
Assay [7] in a line: Inhibition of LTB4-induced chemotaxis of human primary PMN at 0.01 to 100 nM pre-incubated for 15 mins followed by LTB4 stimulation by PrestoBlue fluorescence assay.
For assay [8], the species on record is Homo sapiens. Briefly: Inhibition of IL8-induced chemotaxis of human primary PMN at 0.01 to 100 nM pre-incubated for 15 mins followed by IL8 stimulation by PrestoBlue fluorescence assay.
The species named for assay [9] is Homo sapiens. Briefly: Inhibition of LTB4-induced chemotaxis of human primary PMN at 0.01 to 100 nM pre-incubated for 15 mins followed by LTB4 stimulation by PrestoBlue fluorescence assay.

Calls of active or inactive are those of the source. The rule behind the calls is not given here.

Consider `O=C(O)CC/C=C\C/C=C\C[C@@H](O)/C=C/C=C/C=C\[C@@H](O)C/C=C\CCO`, for which the “inhibition (INH)” value with Mus musculus [1] was determined as 43%; in the assay with Mus musculus [2], 27%; with Mus musculus [3], 43%; with Mus musculus [4], 48%; in [6], 23%; in assay [7], 19%. In addition, the inhibition entry in the assay filed under Homo sapiens [5] is “Active”.

Take `CC/C=C\C[C@H](O)\C=C/C=C/C=C/[C@H](O)C/C=C\C/C=C\CCC(=O)O`: the “inhibition (INH)” value in the assay on Mus musculus [1] is 54%. Further, the inhibition result with Mus musculus [2], in the assay on Mus musculus [3], in the assay with Mus musculus [4], in the assay listed under Homo sapiens [5], in the assay filed under Homo sapiens [8] and in the assay filed under Homo sapiens [9] was “Active” each time.

(Values after ChEMBL document CHEMBL3352688, “Synthesis and anti-inflammatory and pro-resolving activities of 22-OH-PD1, a monohydroxylated metabolite of protectin D1” (2014).)
